Measurements reported in ChEMBL document CHEMBL1157459 (J Med Chem, 2008).
The source made the active and inactive calls. The rule behind the calls is not given here.

What was measured:
[1] = target: T1, Gamma-aminobutyric acid receptor subunit rho-1 (Homo sapiens, UniProt P24046); experiment: Antagonist activity at human GABAc Rho1 receptor expressed in Xenopus oocytes assessed as whole cell current production by two electrode voltage clamp method; assay type: functional, cell-based; conditions: for Kb: Oocyte
T1 sequence (P24046 whole entry): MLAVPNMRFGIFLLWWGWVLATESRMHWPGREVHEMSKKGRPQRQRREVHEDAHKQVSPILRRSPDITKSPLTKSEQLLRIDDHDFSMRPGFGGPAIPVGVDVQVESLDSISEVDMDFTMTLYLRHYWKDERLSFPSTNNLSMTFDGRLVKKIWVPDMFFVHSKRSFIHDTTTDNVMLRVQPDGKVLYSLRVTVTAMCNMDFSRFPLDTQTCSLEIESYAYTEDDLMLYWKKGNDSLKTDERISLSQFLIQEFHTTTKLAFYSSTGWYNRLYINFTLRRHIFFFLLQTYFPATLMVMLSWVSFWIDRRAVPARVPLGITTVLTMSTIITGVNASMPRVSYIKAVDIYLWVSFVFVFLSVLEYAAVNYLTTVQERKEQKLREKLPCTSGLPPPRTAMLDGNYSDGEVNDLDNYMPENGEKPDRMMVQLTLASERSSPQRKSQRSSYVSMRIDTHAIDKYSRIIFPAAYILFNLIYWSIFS

[2] = target: T2, GABA-A receptor; agonist GABA site (Homo sapiens) (UniProt P14867+P47870+P28472+P48169+P34903+P18505+P47869+P31644+Q16445); experiment: Activity at human alpha-1-beta-2-gamma-2L GABAA receptor expressed in Xenopus oocytes assessed as inhibition of current production at 600 uM by two electrode voltage clamp method relative to GABA; assay type: cell-based; conditions: Oocyte
[3] = target: T1, Gamma-aminobutyric acid receptor subunit rho-1; experiment: Antagonist activity at human GABAc Rho1 receptor expressed in Xenopus oocytes assessed as whole cell current production at 600 uM by two electrode voltage clamp method; assay type: functional, cell-based; conditions: Oocyte
[4] = target: T3, Gamma-aminobutyric acid type B receptor subunit 1 (Homo sapiens, UniProt Q9UBS5); experiment: Activity at human GABAb 1A/2 receptor expressed in Xenopus oocytes assessed as whole cell current production at 600 uM by two electrode voltage clamp method; assay type: cell-based; conditions: Oocyte
T3 sequence (Q9UBS5 whole entry): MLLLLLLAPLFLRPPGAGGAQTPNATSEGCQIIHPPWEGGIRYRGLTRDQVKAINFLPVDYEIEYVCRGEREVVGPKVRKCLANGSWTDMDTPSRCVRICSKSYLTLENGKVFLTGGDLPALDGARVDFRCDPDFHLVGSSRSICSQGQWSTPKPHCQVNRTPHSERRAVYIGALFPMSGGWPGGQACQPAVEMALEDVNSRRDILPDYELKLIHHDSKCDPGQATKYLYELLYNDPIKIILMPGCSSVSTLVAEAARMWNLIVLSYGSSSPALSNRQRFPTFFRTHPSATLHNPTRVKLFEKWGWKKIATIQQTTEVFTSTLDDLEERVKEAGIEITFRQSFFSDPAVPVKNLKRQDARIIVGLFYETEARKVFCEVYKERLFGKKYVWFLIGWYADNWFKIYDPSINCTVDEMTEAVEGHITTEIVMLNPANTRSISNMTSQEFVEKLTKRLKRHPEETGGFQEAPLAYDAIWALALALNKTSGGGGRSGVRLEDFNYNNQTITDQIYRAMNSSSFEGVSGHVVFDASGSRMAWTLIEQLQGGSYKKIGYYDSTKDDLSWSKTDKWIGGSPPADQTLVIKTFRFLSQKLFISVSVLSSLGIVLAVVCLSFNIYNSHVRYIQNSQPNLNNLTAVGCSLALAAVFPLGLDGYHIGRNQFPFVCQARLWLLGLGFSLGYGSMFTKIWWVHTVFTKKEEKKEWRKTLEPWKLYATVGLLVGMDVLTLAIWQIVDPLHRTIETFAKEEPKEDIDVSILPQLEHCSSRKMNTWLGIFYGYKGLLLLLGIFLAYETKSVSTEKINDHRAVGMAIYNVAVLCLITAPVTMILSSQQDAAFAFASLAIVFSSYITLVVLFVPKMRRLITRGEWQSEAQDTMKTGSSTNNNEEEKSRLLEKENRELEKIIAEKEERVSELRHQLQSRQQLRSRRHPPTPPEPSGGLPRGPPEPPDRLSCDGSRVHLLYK

[5] = target: T1, Gamma-aminobutyric acid receptor subunit rho-1; experiment: Agonist activity at human GABAc Rho1 receptor expressed in Xenopus oocytes assessed as whole cell current production by two electrode voltage clamp method; assay type: functional, cell-based, Oocyte
[6] = target: T3, Gamma-aminobutyric acid type B receptor subunit 1; experiment: Agonist activity at human GABAb 1A/2 receptor expressed in Xenopus oocytes assessed as whole cell current production by two electrode voltage clamp method; assay type: functional, cell-based, Oocyte
[7] = target: T3, Gamma-aminobutyric acid type B receptor subunit 1; experiment: Intrinsic activity at human GABAb 1A/2 receptor expressed in Xenopus oocytes assessed as maximum whole cell current production by two electrode voltage clamp method relative to GABA; assay type: cell-based; conditions: Oocyte
In short: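 Human GABA-B(1A/2) receptors expressed from cRNA (50 ng/50 nL) in Xenopus oocytes held 1-5 days at 18 °C. Voltage clamp at -60 mV in high-K+ buffer (45 mM KCl, 45 mM NaCl, 1 mM MgCl2, 1.8 mM CaCl2, 5 mM HEPES). Responses normalised to the maximal response to 600 µM GABA. Imax and EC50 taken from concentration-response fits. Mean ± SEM, n = 3-5 oocytes.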

[8] = target: T2, GABA-A receptor; agonist GABA site (Homo sapiens); experiment: Agonist activity at human alpha-1-beta-2-gamma-2L GABAA receptor expressed in Xenopus oocytes assessed as inhibition of current production by two electrode voltage clamp method; assay type: functional, cell-based; conditions: Oocyte

Compound `CC(C)P(=O)(O)C1=CCC(N)C1` (racemic) has a Kb [1] of 13.1 µM and an inhibition [2] of 8.8%.

With `CP(=O)(O)[C@]1(O)C[C@H](N)C1` the Activity [3] was “inactive” and the Activity [4] was “inactive”.

In the case of `CCCCP(=O)(O)C1=CCC(N)C1` (racemic), the Kb [1] is reported as 7.24 µM and the inhibition [2] is reported as 23.2%.

In the case of `NCC(=O)CCC(=O)O` [AMINOLEVULINIC ACID], the IC50 [1] is reported as 12.9 µM.

Compound `NC[C@@H]1C[C@H]1C(=O)O` has an EC50 [5] of 9 µM.

`CP(=O)(O)[C@@H]1CC[C@H](N)C1` gave a Kb [1] of 1.1 µM.

`CP(=O)(O)[C@]1(O)C[C@@H](N)C1` was tested, and the Activity [3] was “inactive” and the Activity [4] was “inactive”.

`CP(=O)(O)C1=CCNCC1` was tested, and the EC50 [6] was 500 µM and the Kb [1] was 2.1 µM.

`N[C@H]1CC=C(C(=O)O)C1` (stereo in doubt; (S-6)) showed a Kb [1] of 6.1 µM.

For `CP(=O)(O)[C@H]1C[C@@H](N)C1`, the IC50 [1] was over 100 µM and the Activity [4] was “inactive”.

`CCCCP(=O)(O)C1=CC[C@@H](N)C1` was tested, and the Kb [1] was 59.3 µM and the Activity [2] was “inactive”.

Compound `CP(=O)(O)C1=CC[C@H](N)C1` has an EC50 [6] of 52.2 µM, a Kb [1] of 0.78 µM and an Imax [7] of 75.9%. The inhibition [2] was 4.1%.

`CP(=O)(O)/C=C\CN` showed a Kb [1] of 38.9 µM.

`CP(=O)(O)[C@@H]1CC[C@@H](N)C1` gave a Kb [1] of 6.6 µM.

Compound `O=[Se](O)C1CCNCC1` has a Kb [1] of 0.95 µM.

`CCCCP(=O)(O)C1=CC[C@H](N)C1` gave a Kb [1] of 4.97 µM and an inhibition [2] of 24.2%.

Work on `NC[C@@H]1C[C@@H]1C(=O)O` yielded an IC50 [1] of over 800 µM.

For `CP(=O)(O)C1=CCC(N)C1` (racemic), the EC50 [6] was 51 µM, the Kb [1] was 1.84 µM and the Imax [7] was 56.4%. For the same compound, the inhibition [2] was 6.2%.

For `NC/C=C/C(=O)O` [t-4-AMINOCROTONIC ACID (TACA)], the EC50 [5] was 0.4 µM.

`CP(=O)(O)[C@H]1CC[C@@H](N)C1` was tested, and the Kb [1] was 1.1 µM.

With `CP(=O)(O)[C@H]1CC[C@H](N)C1` the Kb [1] was 6.6 µM.

Compound `NC[C@H]1C[C@@H]1C(=O)O` has an EC50 [5] of 59 µM.

In the case of `N[C@H]1CC=C(C(=O)O)C1` (stereo in doubt; 6), the Kb [1] is reported as 6 µM and the ED50 [8] is reported as 1.1 µM.

`CP(=O)(O)C1CCNCC1` gave a Kb [1] of 6 µM.

Work on `NCc1cc(=O)[nH]o1` [MUSCIMOL] yielded an EC50 [5] of 1.4 µM.

`NCCCCC(=O)O` was tested, and the Kb [1] was 20 µM.

For `O=C(O)Cc1c[nH]cn1`, the Kb [1] was 1.7 µM.

With `NC[C@H]1C[C@H]1C(=O)O` the EC50 [5] was 40 µM.

For `CP(=O)(O)C1=CC[C@@H](N)C1`, the EC50 [6] was 71.9 µM, the Kb [1] was 18.9 µM and the Imax [7] was 52.3%. For the same compound, the Activity [2] was “inactive”.

`Oc1noc2c1CCNC2` showed a Kb [1] of 32 µM.

With `NC1CC=C(P(=O)(O)Cc2ccccc2)C1` (racemic) the Kb [1] was 48.6 µM and the inhibition [2] was 64.1%.

With `CCP(=O)(O)C1=CCC(N)C1` (racemic) the Kb [1] was 3.53 µM and the inhibition [2] was 5.2%.

`CP(=O)(O)[C@H]1C[C@H](N)C1` was tested, and the IC50 [1] was over 100 µM and the Activity [4] was “inactive”.
